Sampled rows, rich in hits. Any-hit rate of the full collection: about 1.1%.
core dimer inh = blocks dimerization of HCV core protein. TR-FRET GST/Flag-core106 dimerization, 1536-well. hit rate 0.33% among 300,000. inhibition, % at 5 µM;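 active = inhibition above the mean of all tested compounds plus 3 SD, set per screening campaign, cut at about 45% in these data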
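assay system = GST-tagged and Flag-tagged HCV core protein residues 1-106 | controls = unlabelled core106 and no-GST-core106 wells | incubation = compound-protein-antibody incubation 4 h at 22.5 °C | probe or stimulus = Eu donor and XL665 acceptor anti-tag antibodies | read-out = % inhibition based on acceptor/donor emission ratio | signal = TR-FRET 671 and 617 nm emission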
NR2E3 ag-1 = NR2E3 (human) agonism; Q9Y5X4; GST-NR2E3/biotin-RetCOR TR-FRET, 1536-well; inhibition of corepressor binding, % at 4.78 µM; hit rate 0.12% among 320,000;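 active = percent inhibition above the cutoff of mean plus 3 SD of all tested compounds, set per screening campaign, cut at about 20% in these data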;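 note: 0% = DMSO wells and 100% = biotin wells as full block of FRET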
Target sequence (Q9Y5X4 whole entry, looked up): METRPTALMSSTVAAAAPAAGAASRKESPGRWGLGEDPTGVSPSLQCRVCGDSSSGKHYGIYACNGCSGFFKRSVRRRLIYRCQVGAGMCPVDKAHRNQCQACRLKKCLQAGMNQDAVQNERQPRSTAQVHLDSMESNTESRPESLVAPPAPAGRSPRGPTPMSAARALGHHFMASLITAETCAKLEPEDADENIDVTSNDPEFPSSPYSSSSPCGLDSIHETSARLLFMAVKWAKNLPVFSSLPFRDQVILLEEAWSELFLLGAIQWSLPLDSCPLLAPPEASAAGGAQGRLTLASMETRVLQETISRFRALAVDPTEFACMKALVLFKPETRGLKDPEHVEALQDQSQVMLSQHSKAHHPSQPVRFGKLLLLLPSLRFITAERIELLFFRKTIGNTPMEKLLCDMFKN
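System: GST-tagged NR2E3 plus biotinylated RetCOR corepressor; Amount: 1.35 nM GST-tagged NR2E3 final; Dosing: single nominal compound dose of 4.8 µM; Schedule: 5 h incubation at 4 °C; Technique: TR-FRET with europium anti-GST and streptavidin-D2, 340 nm excitation; Controls: biotin wells as high control, 0.6% DMSO wells as low control.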
Vif inh = inhibitors of HIV Vif; HEK293T cells, Vif self-association by quenched fluorescence, imaging, 24 h; inhibition, % at 7.49 µM; hit rate 0.35% among 340,000; AID 602346; in the data active = inhibition above about 50%, passing the limit was not always enough
DAGLB inh = diacylglycerol lipase beta (human) inhibition. inhibition, % at 5.17 µM. AID 504411. hit rate 0.059% among 340,000. Q8NCG7. HEK293T DAGLB membrane lysate, EnzChek fluorogenic substrate; in the data active = inhibition above about 34%;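 note: 0% = enzyme with vehicle and 100% = wells lacking enzyme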
NR2E3 ag-2 = activates human NR2E3 receptor; CHO-S Gal4-NCOR/VP16-NR2E3 two-hybrid, luciferase; inhibition of corepressor binding, % at 3.98 µM; hit rate 0.35% among 360,000; AID 602229;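 active = inhibition above the mean of all tested compounds plus 3 SD, cut at about 70% in these data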;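 note: 0% = DMSO with NR2E3 transfected cells and 100% = cells lacking NR2E3 construct; higher means lower luciferase signal from less NR2E3 corepressor binding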
MT1-MMP act inh = inhibitors of human MT1-MMP activation; AID 651647; HT1080 RFP-PRO-GFP cells, GFP/RFP ratio fluorescence, overnight; percent of plate control window, DMSO zero; hit rate 0.061% among 360,000; GFP/RFP ratio change, % at 20 µM; P50281;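 active = GFP/RFP ratio change of at least 30% with cell ATP level not reduced by more than half and red fluorescence within 50% of control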
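Test system: HT1080 cells expressing an RFP-PRO-GFP fluorescent reporter construct / Compound dosing: single-point 20 µM compound, 1% DMSO / Schedule: cells overnight before dosing, compound overnight, 37 °C, 5% CO2 / Evaluation: GFP/RFP fluorescence ratio / Control set: DMSO and RFP-L50D-GFP cell wells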
NR2E3 ag confirm = NR2E3 (human) agonism, confirmation | shares compounds with NR2E3 ag-1 | AID 2379 | activation (reported as inhibition), % at 3.98 µM | hit rate 39% among 360 | cell-free NR2E3 corepressor release, TR-FRET, 5 h; in the data active = activation above about 20%
PPARg-NCOR2 ag = releases PPARgamma from NCOR2 in NR2E3 counter-screen; hit rate 45% among 360; shares compounds with NR2E3 ag-1; inhibition, % at 3.98 µM; TR-FRET PPARg-NCOR2 coregulator interaction, biochemical; in the data active = inhibition above about 20%;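 note: 0% = DMSO vehicle and 100% = wells without protein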
Starred values were filed as active, the others as inactive; nt = no result shown.

SMILES	core dimer inh	NR2E3 ag-1	Vif inh	DAGLB inh	NR2E3 ag-2	MT1-MMP act inh	NR2E3 ag confirm	PPARg-NCOR2 ag
CCOC(=O)COc1cc(Br)c(/C=N/Nc2ccccc2)cc1OC	5	26*	6	1	28	0	1	1
O=C(O[C@@H]1OC2COC(=O)c3cc(O)c(O)c(O)c3-c3c(cc(O)c(O)c3O)C(=O)O[C@@H]([C@H]1O)[C@@H]2O)c1cc(O)c(O)c(O)c1	-33	24*	5	-1	-5	-3	14	-6
CC(=O)NC(CCS(C)(=O)=O)C(=O)Nc1ccc(Cl)c(Cl)c1 (stereo unspecified)	-4	20*	3	0	-43	5	-5	-7
CC(C)n1c2ccccc2c2nnc(SCC(=O)Nc3ccccc3C(=O)O)nc21	15	26*	1	5	-11	3	7	13
Cn1c2ccccc2c(=O)c2c(=O)n(Cc3ccco3)c(-c3ccc(F)cc3)nc21	19	34*	-9	-1	-12	0	8	8
O=C(N/N=C\c1ccc(COc2ccc([N+](=O)[O-])cc2)o1)c1ccc(Cl)cc1	7	-1	nt	6	-22	1	nt	nt
COc1ccc(C2Nc3ccccc3C(=O)N2NC(C)=O)c(OC)c1 (stereo unspecified)	8	0	8	-1	-14	1	nt	nt
O=C(O)CCc1ccc(-c2ccc(Br)cc2)o1	13	35*	-3	3	-58	-5	36*	32*
Cc1ccc(C(=O)Nc2ccc3c(c2)C(=O)N(C)C3=O)c(C)c1	15	0	4	-20	14	5	nt	nt
CC1C(=O)OC2C1CCC1(C)C3(C)C(=O)C=CC213 (stereo unspecified)	nt	nt	-8	nt	-5	-73	nt	nt
COc1cc(C2C(C(=O)c3cc4ccccc4o3)=C(O)C(=O)N2c2cc(C)on2)cc(OC)c1OC (stereo unspecified)	3	30*	-2	2	-6	7	35*	34*
NC(=O)c1nsc(C(=O)N(c2ccccc2F)C(C(=O)NCc2ccc(F)cc2)c2ccc(O)cc2)c1N (stereo unspecified)	11	-2	-4	-2	20	-19	nt	nt
NC(=O)COC(=O)/C=C/c1cccc(Br)c1	2	-1	7	-1	-5	1	nt	nt
N/C(=N\OC(=O)COc1ccc2ccccc2c1Br)c1cccnc1	15	21*	nt	nt	nt	nt	12	6
O=C(Cc1ccc(S(=O)(=O)N2CCOCC2)s1)Nc1ccc(N2CCOCC2)cc1	9	-1	-5	2	-25	1	nt	nt
CC(C)(C)OC(=O)Nc1ccccc1-n1nnnc1C(C(=O)c1ccc(F)cc1)N1CCN(c2ccccn2)CC1 (stereo unspecified)	nt	nt	nt	nt	nt	-7	nt	nt
CCCCC1=CC2=C(c3ccco3)C(=O)C(C)(OC(=O)c3ccc(OC)cc3)C(=O)C2=CN1C1CCCC1 (stereo unspecified)	59*	47*	nt	nt	nt	nt	8	13
CCCCC1=CC2=C(c3ccco3)C(=O)C(C)(OC(=O)c3ccc(OC)cc3)C(=O)C2=CN1c1ccc(OC)cc1 (stereo unspecified)	58*	34*	-3	10	-20	-23	-3	5
CCCCOc1ccc(-c2c(C(=O)Nc3ccccc3)c(C)[nH]c(=S)c2C#N)cc1	26	94*	21	6	-9	10	84*	71*
Cc1cccc(CN2C(=O)CSc3ccc(C(=O)NC4CC4)cc32)c1	9	-2	2	1	-7	0	nt	nt
COc1cccc2cc(C(=O)C3=C(O)C(=O)N(Cc4ccco4)C3c3cccnc3)oc12 (stereo unspecified)	16	28*	-6	3	-23	4	20*	24*
COCCN(CCOC)C(=O)c1ccc(NS(=O)(=O)c2ccc3[nH]c(=O)[nH]c3c2)cc1	-11	2	7	-1	-13	-1	nt	nt
